# Compounds with a hit are over-represented: about 0.79% of the library has one in this group of screens.
# PKA-R2B activ – activates the human PKA-R2B holoenzyme complex; actives 0.079% (n = 340,000); P22694+P31323; PKA-R2B holoenzyme dissociation, Cy5-IP20 fluorescence polarization; R2B truncated from residue 108, S112A mutant; 0% DMSO only, 100% 113 µM cGMP; AID 504700; activation, % at 11.4 µM;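 active means activation above a cutoff set at the mean over all compounds plus 3 SD, cut at about 18% in these data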;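 further: higher means more holoenzyme dissociation and a rise in polarization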
# Target sequence (P31323 whole entry, looked up, other chains not shown, the tested form may be a part): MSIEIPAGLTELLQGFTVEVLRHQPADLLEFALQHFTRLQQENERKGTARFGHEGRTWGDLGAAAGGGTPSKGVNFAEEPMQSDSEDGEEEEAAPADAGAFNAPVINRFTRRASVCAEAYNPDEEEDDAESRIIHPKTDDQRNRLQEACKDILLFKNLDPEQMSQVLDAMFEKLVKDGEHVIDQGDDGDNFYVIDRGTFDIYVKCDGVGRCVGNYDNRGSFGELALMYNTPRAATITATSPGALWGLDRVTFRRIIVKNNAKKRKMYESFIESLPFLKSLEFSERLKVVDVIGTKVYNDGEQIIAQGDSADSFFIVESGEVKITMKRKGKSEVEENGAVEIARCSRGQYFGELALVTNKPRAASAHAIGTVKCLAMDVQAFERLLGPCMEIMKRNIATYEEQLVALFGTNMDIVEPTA
# PKA-R1A act – activates the PKA-R1A holoenzyme complex; activation, % at 11.4 µM; P00514+P68181; actives 0.083% (n = 340,000); PKA-R1A dissociation, Cy5-IP20 fluorescence polarization; scaled: DMSO 0%, 113 µM cGMP 100%;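 active means percent activation above the mean of all tested compounds plus 3 SD, cut at about 19% in these data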;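 further: higher means more PKAc released from R1A so a rise in polarization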
# Rin1-Abl PPI inh – blocks binding of human Rin1 to Abl; TR-FRET Rin1/Abl binding, biochemical; inhibition, % at 7.35 µM; actives 0.4% (n = 360,000); AID 588664; in the data active means inhibition above about 5%, passing the limit was not always enough
# UCH37 inh – human UCH37 deubiquitinating enzyme inhibition; Q9Y5K5; purified proteasome/UCH37, Ub-AMC cleavage fluorescence; inhibition, % (concentration not given with the values); actives 0.33% (n = 330,000);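 active means mean inhibition over replicate wells above about 20%, limit read from the data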;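 further: 0% = compound-free wells with enzyme and 100% = wells lacking proteasome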
#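 Test system – human UCH37 enzyme supplied as purified proteasome complex · Incubation – 30 min preincubation with enzyme, 25 min cleavage at room temperature · Detection – AMC fluorescence from Ub-AMC cleavage, excitation 355 nm, emission 460 nm · Benchmarks – no-proteasome wells (full inhibition) and compound-free wells (no inhibition)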
# Rin1 Abl conf – Rin1-Abl interaction inhibition confirmation | AID 602124 | actives 49% (n = 1,300) | TR-FRET Rin1-Abl binding, purified proteins | shares compounds with Rin1-Abl PPI inh | inhibition, % at 7.35 µM
# GFP quench – quenches GFP fluorescence, counter-screen for Rin1-Abl inhibitors; shares compounds with Rin1-Abl PPI inh; inhibitors/quenchers counterscreen; inhibition, % at 6.75 µM; actives 8.5% (n = 1,300); AID 602125;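 further: ABL1-eGFP fusion protein alone without its partner RIN1-SBP; 0% = protein with vehicle and 100% = wells lacking protein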
# GFP quench dose – GFP fluorescence interference dose response; shares compounds with Rin1-Abl PPI inh; AID 602182; 230 tested, under 10 active; GFP fluorescence interference/quenching counterscreen; IC50, µM; call rule not given here;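 further: ABL1-eGFP fusion protein alone without its RIN1 binding partner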
# * hit, by the source's call; · = no result shown. Unless noted, no stated cut-off is given here; in the data, active means inhibition above about 6.5%; inactive means the rest.
SMILES,PKA-R2B activ,PKA-R1A act,Rin1-Abl PPI inh,UCH37 inh,Rin1 Abl conf,GFP quench,others
O=C1[C@@H](Oc2ccccc2)[C@@H](c2ccncc2)N1c1ccccc1,-4.4,-5.9,-1.6,1.4,·,·,
COc1cc(/C=C2\CC/C(=C\c3cc(OC)c(O)c(OC)c3)C2=O)cc(OC)c1O,3.6,-8.2,30.2*,9.8,34.4*,23.8*,
Nc1nc(CN2CCN(c3ccccc3F)CC2)nc(Nc2ccccc2)n1,5.9,-0.6,3.1,0.7,·,·,
Cn1c(=O)n(C)c2cc([N+](=O)[O-])c(N3CCN(C(=O)c4ccc(Cl)cc4)CC3)cc21,1.7,-0.6,1.1,7.9,·,·,
COC(=O)c1ccc(COC(=O)C2CCN(S(=O)(=O)c3ccc(C)c(C)c3)CC2)o1,-5.6,-3.7,16.4*,2.4,31.4*,-1.5,GFP quench dose=>67.5
CCN(Cc1ccccc1)Cc1ccc(OCc2ccccc2)c(OC)c1,-5.2,-10.0,-2.9,6.2,·,·,
CN(Cc1ccccc1)S(=O)(=O)c1ccc(Cl)c(C(=O)N2CCC2)c1,-4.8,-9.6,21.7*,-0.3,17.1*,-0.3,GFP quench dose=>67.5
C[C@]12CCC[C@H](O1)[C@H]([C@@H](O)c1ccccc1)O2,-3.6,-14.2,7.3,3.7,·,·,
O=C(CSc1nc2ccccc2c(=O)n1-c1ccccc1)N/N=C/C=C/c1ccccc1[N+](=O)[O-],-5.2,-7.9,-3.0,·,·,·,
O=C(Nc1cccc(-c2cccc(Cl)c2)c1)C1CCN(Cc2ccccn2)CC1,3.2,-2.5,-3.0,3.9,·,·,
O=C1CN2C(=N1)N(Cc1ccccc1)c1ccccc12,4.8,8.0,-0.6,-0.7,·,·,
CCOC(=O)c1oc2cc(O)ccc2c(=O)c1-c1ccccc1OC,-11.7,-2.4,-1.0,1.7,·,·,
CCN(CC)CCNc1ncnc2c1sc1nc(N3CCOCC3)c3c(c12)CCCC3,-7.5,-2.6,10.7*,-7.2,3.4,-0.9,
Cc1ncc(S(=O)(=O)c2ccccc2)c(-c2ccccc2)n1,2.6,-11.3,0.9,1.6,·,·,
O=C(CCc1ccc(S(=O)(=O)NC2CCCCC2)cc1)Nc1ccccc1,-1.6,1.5,0.0,1.0,·,·,
Cc1ccccc1-c1cc(=O)c2c(O)cccc2o1,-10.6,4.5,0.9,-1.4,·,·,
Cc1cccc(NC2=C/C(=N/S(=O)(=O)c3cccs3)c3ccccc3C2=O)c1,0.8,-2.0,-1.2,·,·,·,
COc1cccc(N2CC(C(=O)Nc3ccc(C(=O)OC(C)C)cc3)CC2=O)c1 (stereo not given),3.6,3.0,17.5*,4.9,13.8*,-1.2,
Cc1coc2cc3oc(=O)c(CCC(=O)NCc4ccccn4)c(C)c3cc12,7.7,6.6,0.3,-48.9,·,·,
Cc1cccc(N(Cc2ccccc2)C(=O)Cc2ccc(S(=O)(=O)N3CCOCC3)s2)c1,-1.9,8.2,14.4*,1.4,25.8*,0.6,GFP quench dose=>67.5
COc1ccc(NC(=O)C2(C)Cc3c(-c4cccc(C(N)=O)c4)ccnc3O2)cc1 (stereo not given),·,·,10.1*,·,3.1,0.6,
O=c1c(O)c(-c2ccc(O)c(O)c2)oc2cc(O)ccc12,1.7,-3.2,22.7*,·,22.1*,1.7,GFP quench dose=>67.6
Cc1ccc(-n2c(SCC(=O)N3Cc4ccccc4CC3C(=O)O)nnc2-c2cccnc2)c(C)c1 (stereo not given),-13.6,0.5,7.0*,7.4,18.1*,2.1,GFP quench dose=>67.6
COc1ccc(-c2nnc(Sc3nc4ccccc4o3)c3ccccc23)cc1,4.2,1.5,-1.9,2.9,·,·,
COc1ccc(C(CC(=O)O)c2cc(OC)c(OC)c(OC)c2)cc1OC (stereo not given),-4.4,1.9,2.3,·,·,·,
SMILES,PKA-R2B activ,PKA-R1A act,Rin1-Abl PPI inh,UCH37 inh,Rin1 Abl conf,GFP quench,others
CC(C)CC1C(=O)N(Cc2cn(CC3CCCCC3)nn2)CCS(=O)(=O)N1Cc1ccc(-c2cccc(C#N)c2)cc1 (stereo not given),-12.0,-16.7,-5.0,·,·,·,
Cc1ccccc1OCCC(=O)Nc1cc(S(=O)(=O)N2CCCCC2)ccc1N1CCN(C)CC1,-8.9,-8.4,2.4,·,·,·,
COc1ccc(/C=N\NC(=O)c2cc(O)c(O)c(O)c2)cc1CN1CCN(c2ccc(F)cc2)CC1,-0.8,1.8,52.6*,·,49.5*,11.4*,
NC(=O)c1cccc(-c2ccnc3c2CC(C(=O)NCc2ccco2)O3)c1 (stereo not given),·,·,0.9,·,·,·,
Cc1ccc(-c2csc3nc(CSc4nnc(-c5ccc(Cl)cc5)n4C)[nH]c(=O)c23)cc1,-4.2,10.8,1.1,3.1,·,·,
CCc1nc(SCC(=O)NCCc2ccc(OC)c(OC)c2)c2c(=O)n(C)c(=O)n(C)c2n1,11.6,-0.7,10.2*,8.8,16.2*,0.9,
OCC1(CCOc2ccccc2)CCN(Cc2ccncc2)CC1,-4.4,0.5,12.3*,-1.2,12.3*,-1.8,
COc1cc(/C=C2\C(=O)N(c3ccc(S(N)(=O)=O)cc3)N=C2C)ccc1OC(=O)c1ccco1,-5.1,-6.5,10.2*,4.9,-0.6,0.1,
CCOC(=O)C1=C(C)NC2=C(C(=O)CCC2)C1c1cccnc1 (stereo not given),-2.9,-9.5,11.2*,-113.4,-2.9,0.8,
CN(C)c1ccc(-c2[nH][nH]c(=O)c2NC(=O)c2ccccn2)cc1,·,·,33.7*,·,10.7*,0.1,
COc1ccc(/C=C/C(=O)Nc2nc(C)cc(C)n2)cc1OC,0.0,7.0,-1.6,-90.4,·,·,
CC(=NCCCNC1CCCCC1)C1=C(O)CC(C)(C)CC1=O,-10.1,-8.1,0.6,-1.7,·,·,
CCOc1ccc(S(=O)(=O)N2CCN(C(=O)CCC(=O)N3CCOCC3)CC2)cc1,-6.4,-9.6,11.2*,-0.3,10.6*,0.0,
CCn1cc(C(=O)NCCCOC(C)C)c(=O)c2cc(S(=O)(=O)N3CCC(C)CC3)ccc21,-0.7,-13.2,13.1*,4.0,1.3,-4.7,
CCCCn1c(C)cc(/C=C(\C#N)C(=O)O)c1C,-7.3,-6.1,-1.0,12.9,·,·,
O=C(O)c1cccc2cccc(-c3c4ccc(=O)c(O)c-4oc4c(O)c(O)ccc34)c12,4.9,4.1,41.0*,·,45.1*,27.6*,
COC(=O)CN1C(=O)[C@@H]2[C@H](C1=O)[C@@H]1CC(C(=O)OC)=C[C@@H](C(=O)OC)[C@@H]3C1=C(C(=O)[C@@]3(C)NC(=O)c1ccccc1)[C@@H]2C,-7.8,-2.5,14.5*,4.9,4.0,0.6,
O=c1[nH]n2c(=O)c3c([nH]c2c1N=Nc1cccc(Cl)c1)CCCC3,5.4,-1.0,2.0,17.7,·,·,
COc1ccc(C(CNC(=O)COc2cc(C)ccc2Cl)N2CCCCC2)cc1 (stereo not given),-1.9,3.3,13.7*,2.3,-0.7,-4.3,
CCOc1ccc(NC(=O)CCC(=O)c2ccc(Br)cc2)cc1,1.3,1.9,-0.7,-0.4,·,·,
CCN(CC)CCNc1ncnc2c1sc1nc(N3CCCC3)c3c(c12)CC(C)(C)OC3,7.6,3.3,10.2*,0.4,12.7*,-1.4,
C/C(=N\NC(=O)c1ccc2c(c1)OCCO2)c1ccccc1,-9.8,-3.6,6.5*,·,-3.0,-2.3,
